How the values were obtained:
[1] = test system: West Nile virus; experiment: Antiviral activity against West Nile virus infected in CyPA-deficient human Huh7.5 cells assessed as decrease in viral replication at 4 uM after 24 hrs by luciferase reporter gene assay; assay type: functional; details: Huh-7, 24 h
Outline: (§1)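 Huh-7.5 shRNA lines (CyPA knockdown sh-A and control sh-Fluc; puromycin 1 μg/ml) seeded at 2 × 10⁴/well and infected 24 h later with WNV VLP at 1 FFU/cell. Cs (0, 4 or 8 μM) or 1% ethanol added at once. Luciferase read at 24 h p.i. and expressed as % of ethanol-treated sh-Fluc. Mean ± SD of three independent experiments.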

[2] = test system: West Nile virus; experiment: Antiviral activity against West Nile virus infected in CyPA-deficient human Huh7.5 cells assessed as decrease in viral replication at 8 uM after 24 hrs by luciferase reporter gene assay; assay type: functional; details: Huh-7, 24 h; outline: as §1
[3] = test system: West Nile virus; experiment: Antiviral activity against West Nile virus infected in human Huh7.5 cells assessed as decrease in viral replication at 8 uM after 24 hrs by luciferase reporter gene assay; assay type: functional; details: Huh-7, 24 h; outline: as §1
[4] = test system: West Nile virus; experiment: Antiviral activity against West Nile virus infected in african green monkey Vero cells assessed as decrease in viral RNA synthesis after 24 hrs by luciferase reporter gene assay; assay type: functional, organism-based
Outline: (§2)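 Stable Rluc-Neo-Rep replicon-bearing Vero cells (DENV-1 or WNV; kept in DMEM/10% FBS with 1 mg/ml G418, 37°C, 5% CO₂) treated with Cs at ≤8 μM. Read-out is replicon Renilla luciferase, and 50% effective concentration is taken from the dose response.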

[5] = test system: dengue virus type 1; experiment: Antiviral activity against Dengue virus 1 infected in african green monkey Vero cells assessed as decrease in viral RNA synthesis after 24 hrs by luciferase reporter gene assay; assay type: functional, organism-based; outline: as §2
[6] = test system: West Nile virus; experiment: Antiviral activity against West Nile virus infected in human Huh7.5 cells assessed as decrease in viral RNA synthesis at 8 uM after => 20 hrs by luciferase reporter gene assay; assay type: functional; details: Huh-7, 20 h
Outline: (§3)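 Rluc2A-Rep replicon RNA (10 μg; WNV or DENV-1) electroporated into Huh-7.5 cells, seeded at 4 × 10⁵/well, then treated at once with 8 μM Cs or 1% ethanol. Cells washed with cold PBS and lysed at time points, and lysates frozen at −80°C. Luciferase read on 20 μl lysate. Early signal (1–10 h p.t.) reflects translation and later signal (>10 h) reflects RNA replication.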

[7] = test system: dengue virus type 1; experiment: Antiviral activity against Dengue virus 1 infected in human Huh7.5 cells assessed as decrease in viral RNA synthesis at 8 uM after => 20 hrs by luciferase reporter gene assay; assay type: functional; details: Huh-7, 20 h; outline: as §3
[8] = test system: Yellow fever virus; experiment: microbe, parasite or virus in culture; assay type: functional; details: Huh-7, 20 h

## C/C=C/C[C@@H](C)[C@@H](O)[C@H]1C(=O)N[C@@H](CC)C(=O)N(C)CC(=O)N(C)[C@@H](CC(C)C)C(=O)N[C@@H](C(C)C)C(=O)N(C)[C@@H](CC(C)C)C(=O)N[C@@H](C)C(=O)N[C@H](C)C(=O)N(C)[C@@H](CC(C)C)C(=O)N(C)[C@@H](CC(C)C)C(=O)N(C)[C@@H](C(C)C)C(=O)N1C [CYCLOSPORINE]
[1]
  inhibition at 4 µM: 10%
[2]
  inhibition at 8 µM: 2%
[3]
  inhibition at 8 µM: 4%
[4]
  IC50: 8 µM
[5]
  IC50: ≤ 0.5 µM
[6]
  inhibition at 8 µM: ≥ 70%
[7]
  inhibition at 8 µM: ≥ 70%
[8]
  inhibition at 8 µM: ≥ 70%

Source: ChEMBL document CHEMBL1649528 (Antimicrob Agents Chemother, 2009)
